A selection: hits, their analogues and other compounds. The true share with any hit is near 1.9%.
Runt-CBFb FRET – inhibitors of RUNX1 Runt–CBFb binding, primary screen, biochemical, FRET, Cerulean-Runt, Venus-CBFb, uHTS; Runt-related transcription factor 1 (Homo sapiens) + Core-binding factor subunit beta …; Cerulean-Runt/Venus-CBFb FRET ratio 530/480, 1 h; inhibition, % at 20 µM; hit rate 0.46% among 220,000;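 active = inhibition over about 50% at 20 µM in the single-dose screen, limit read from the data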;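 note: 0% = DMSO wells and 100% = excess unlabeled CBFb competitor control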
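test system = Cerulean-Runt domain fusion protein, energy donor | probe or stimulus = Venus-CBFb binding partner, 100 nM | incubation = two 1 h room-temperature incubations shielded from light | detection = fluorescence energy transfer, 422 nm excitation, 530/480 nm emission | measure = loss of energy transfer signal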
TbHK1 inh – Trypanosoma brucei hexokinase 1 inhibitors, primary screen, biochemical, G6PDH-coupled NADH absorbance, MLSCN library | hexokinase 1 [Trypanosoma brucei] | recombinant TbHK1, G6PDH-coupled NADH A340 | inhibition, % at 10 µM | hit rate 0.11% among 220,000 | AID 1430, 2008;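 active = inhibition of 50% or more in the single-dose primary screen; inactive = inhibition below 50%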
Runt-SMMHC FRET – inhibitors of RUNX1 Runt–CBFb-SMMHC binding, primary screen, biochemical, FRET, Cerulean-Runt, Venus-CBFb-SMMHC, uHTS | Cerulean-Runt/Venus-CBFb-SMMHC FRET ratio 530/480, 1 h | AID 1434, 2008 | hit rate 0.74% among 220,000 | Runt-related transcription factor 1 (Homo sapiens) + Core-binding factor subunit beta … | inhibition, % at 20 µM;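 active = mean inhibition across duplicate retests at 20 µM reaching about 50%, limit read from the data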;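 note: 0% = DMSO wells and 100% = wells with excess untagged CBFb-SMMHC; inhibitors lower the FRET ratio by blocking Runt binding to CBFb-SMMHC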
Hck Nef HTS – inhibitors of Nef-activated human Hck kinase, primary screen, biochemical, Z-Lyte FRET, 384-well, Hck-YEEI. Recombinant Hck-YEEI plus Nef, Z-Lyte FRET kinase assay. AID 463187, 2010. inhibition, % at 20 µM. hit rate 0.68% among 220,000. Tyrosine-protein kinase HCK (Homo sapiens), P08631;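 active = Hck-Nef kinase inhibition above about 50%, limit read from the data; inactive = inhibition below that limit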;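 note: 0% = DMSO with Hck plus Nef and 100% = Hck alone without Nef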
Target sequence (P08631 whole entry, looked up): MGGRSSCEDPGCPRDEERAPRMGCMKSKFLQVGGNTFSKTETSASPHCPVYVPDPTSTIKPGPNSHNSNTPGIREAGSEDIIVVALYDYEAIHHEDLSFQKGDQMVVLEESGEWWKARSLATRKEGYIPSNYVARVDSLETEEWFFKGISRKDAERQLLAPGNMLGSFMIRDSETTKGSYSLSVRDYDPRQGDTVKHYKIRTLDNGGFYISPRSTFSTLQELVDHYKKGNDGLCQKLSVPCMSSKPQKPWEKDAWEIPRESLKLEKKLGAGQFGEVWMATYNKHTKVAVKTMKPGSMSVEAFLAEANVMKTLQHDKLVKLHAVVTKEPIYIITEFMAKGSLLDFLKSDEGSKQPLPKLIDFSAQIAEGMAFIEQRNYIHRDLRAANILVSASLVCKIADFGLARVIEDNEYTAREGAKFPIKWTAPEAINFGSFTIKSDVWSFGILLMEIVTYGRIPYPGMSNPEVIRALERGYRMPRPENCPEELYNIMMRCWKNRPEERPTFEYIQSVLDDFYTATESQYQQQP
RanGTP-Imp inh – inhibitors of RanGTP-importin-beta interaction, primary screen, biochemical, FRET, CFP-Ran, YFP-importin-beta, homogeneous | Ran GTPase (GTP-bound) - importin-beta complex | cell-free CFP-Ran/YFP-importin-beta FRET ratio | inhibition, % (test concentration not listed) | hit rate 1.1% among 300,000;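 active = more than half of the replicate wells show a fall in the fluorescence ratio signal beyond about 16%, limit read from the data, passing the limit was not always enough; inconclusive = exactly half of the replicate wells pass the set limit; inactive = fewer than half of replicates pass the limit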;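 note: 0% = DMSO wells and 100% = Ran loaded with GDP instead of GTP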
An asterisk follows results filed as active; ? = inconclusive; nt = no result shown.

SMILES | Runt-CBFb FRET | TbHK1 inh | Runt-SMMHC FRET | Hck Nef HTS | RanGTP-Imp inh
COc1ccccc1C1C2=C(CC(C)(C)CC2=O)N(CC(=O)O)C2=C1C(=O)CC(C)(C)C2 | nt | nt | nt | nt | 164*
CC(C)(C)OC(=O)NCC(=O)Oc1cc2oc(=O)cc(-c3ccccc3)c2cc1Cl | 3 | -13 | 81* | 1 | 0
Oc1c(Cl)cc(CN2CCCCC2)c2cccnc12 | nt | nt | nt | nt | 8
CCCc1cc(=O)oc2c(CN3CCN(C)CC3)c(O)ccc12 | nt | nt | nt | nt | 7
CCNC(=O)c1cc2c(=O)n3cccc(C)c3nc2n(CCc2ccccc2)c1=N | 17 | 6 | 62* | 98* | 186*
N#Cc1c(NC(=S)NC(=O)c2ccccc2)sc2c1CCN(CCc1ccccc1)C2 | 4 | -3 | 82* | 9 | 157*
COc1ccc2o/c(=N\O)c(C(=O)Nc3ccc(C)cc3)cc2c1 | 21 | 2 | 63* | 18 | 4
Cc1nn(CC(=O)O)c(C)c1Cl | -1 | -5 | 1 | 0 | -2
Cc1cc2oc(C(=O)Nc3ccc(S(=O)(=O)Nc4nccs4)cc3)cc(=O)c2cc1Cl | -14 | -14 | -14 | 9 | -3
Cc1ncoc1C(=O)N1CCc2c([nH]c3ccccc23)C1C1CCCCC1 (centres undefined) | -8 | -9 | 6 | -7 | ?
Cc1cc(C(F)(F)F)nc(NCc2cccnc2)n1 | -2 | 79* | 5 | 1 | -1
Cc1ccc(-n2c(C)cc(/C=N/NC(=O)Cn3c4ccccc4c(=O)c4ccccc43)c2C)cc1 | 106* | -7 | nt | 38 | nt
CC(=O)Nc1nc2n(n1)C(c1ccccc1)C=C(c1ccccc1)N2 (centres undefined) | -64 | -18 | 38 | -3 | -9
Cc1ccc(S(=O)(=O)c2cnc3cc(C)nn3c2N)cc1 | -2 | 1 | -3 | -13 | -1
COc1ccc(C2=C/C(=C\c3ccccc3OC(C)=O)C(=O)O2)cc1 | nt | nt | nt | nt | 35*
COC(=O)c1cc(S(=O)(=O)Nc2cccc(-c3cnco3)c2)oc1C | nt | nt | nt | nt | -2
Cc1ccc2nc3c(cc(C(=O)NCC4CCCO4)c(=N)n3C3CCCC3)c(=O)n2c1 (centres undefined) | nt | nt | nt | nt | 194*
COc1ccc(COC(=O)c2cccc(S(=O)(=O)N3CCN(C(C)=O)CC3)c2)cc1F | nt | nt | nt | nt | -2
CN(C)C(CNc1ccc(C(F)(F)F)cc1[N+](=O)[O-])c1ccccc1 (centres undefined) | nt | nt | nt | nt | 0
COCCNC(=O)CSc1ccccc1C(=O)NC1CCCc2ccccc21 (centres undefined) | nt | nt | nt | nt | 5
Cc1ccc(NC(=S)N2CCC(NC(=O)c3ccc(F)cc3)CC2)cc1 | nt | nt | nt | nt | 1
O=S(=O)([N-]c1nc2ccccc2nc1-n1cc[n+](Cc2ccccc2)c1)c1ccccc1 | 17 | 2 | 36 | 17 | ?
CN(C)S(=O)(=O)c1ccc(C(=O)NCc2nnc(SCC(=O)Nc3ccc(F)cc3)n2-c2ccc(F)cc2)cc1 | -6 | -2 | -17 | -3 | 7
O=C(OCc1c(Cl)cccc1Cl)c1cccnc1Cl | 1 | -1 | 0 | 17 | 4
COC(CNC(=O)c1cn(C)c2ccc(S(=O)(=O)N(C)C3CCCCC3)cc2c1=O)OC | nt | nt | nt | nt | 32
SMILES | Runt-CBFb FRET | TbHK1 inh | Runt-SMMHC FRET | Hck Nef HTS | RanGTP-Imp inh
Cc1ccc(NC(=O)CN(C)S(=O)(=O)c2cccs2)cc1C | 0 | -3 | 0 | 1 | 1
CC(=O)Nc1ccc(S(=O)(=O)Nc2cc(C)cn(Cc3ccccc3)c2=O)cc1 | nt | nt | nt | nt | 7
CC(C)c1cc(NCCCN2CCOCC2)n2c(nc3ccccc32)c1C#N | 20 | 4 | 52 | 54* | ?
COc1ccccc1-c1cc(C(=O)NCCCN2CCOCC2)no1 | nt | nt | nt | nt | 2
CC(=O)N1CCc2c(sc(NC(=O)C3CCCN3S(=O)(=O)c3cccs3)c2C(N)=O)C1 (centres undefined) | nt | nt | nt | nt | -6
CCOC(=O)c1ccccc1NC(=O)COC(=O)CN1C(=O)C2CC=CCC2C1=O (centres undefined) | nt | nt | nt | nt | 2
Cc1ccc(/C=N/NC(=O)c2nnn(-c3nonc3N)c2-c2cccs2)cc1 | nt | nt | nt | nt | 189*
COc1cccc(C2=NOC(C(=O)N3CCc4ccccc4C3)C2)c1 (centres undefined) | nt | 4 | -2 | 23 | 23*
CN(C)Cc1c(O)ccc2cc(-c3nc4ccccc4n3C)c(=O)oc12 | nt | nt | nt | nt | 132*
CCOC(=O)c1c(NS(=O)(=O)c2cccc(OC)c2)sc2c1CCC2 | -15 | 0 | 69* | 7 | -29
S=C(Nc1ccc(N2CCOCC2)cc1)Nc1ccc2nc(-c3ccco3)c(-c3ccco3)nc2c1 | -95 | -43 | -388 | 1 | 20*
Cc1cc(NC(=O)Nc2cc(Cl)sc2Cl)no1 | nt | nt | nt | nt | 11
C/C(=N/NC(N)=S)c1cc2ccc(O)cc2oc1=O | 10 | -25 | 84* | 187* | 152*
COCc1c(C(=O)N/N=C(/C)c2ccc(OCc3ccccc3)cc2)nnn1-c1nonc1N | nt | nt | nt | nt | 6
CC1=[N+](CC(=O)c2ccccc2)CCn2cccc21 | -16 | -23 | -39 | 19 | 20*
O=C(c1csc2c1CCCC2)N1CCN(c2cccc(C(F)(F)F)c2)CC1 | -1 | 0 | -3 | 0 | -1
Cn1c(=O)c2c(ncn2Cc2ccccc2)n(C)c1=O | 0 | 6 | 1 | 13 | -4
COc1cc(CN2CCN(CCCc3ccccc3)CC2CCO)cc(OC)c1 (centres undefined) | nt | nt | nt | nt | 27*
Cc1ccc(Cc2c(C)c(C#N)c3[nH]c4ccccc4n3c2=O)cc1 | -1 | -11 | 2 | 25 | 21*
Cc1ccc(C(=O)COC(=O)c2cc(=O)[nH]c3ccccc23)cc1C | 0 | -10 | -3 | 41 | 37*
CN(C)S(=O)(=O)c1cccc(NC(=O)c2cc3c(=O)n4ccccc4nc3s2)c1 | -34 | 5 | 28 | 17 | 6
Cc1cccn2c(=O)c3cc(C#N)c(=NC(=O)c4ccco4)n(Cc4ccco4)c3nc12 | 10 | -14 | 88* | 23 | 120*
COc1ccc(C2=C/C(=C\c3cccc(OC(C)=O)c3)C(=O)O2)cc1 | -36 | 14 | 39 | 1 | 43*
Cc1ccc(NC(NC(=O)OCCn2c([N+](=O)[O-])cnc2C)C(Cl)(Cl)Cl)cc1 (centres undefined) | 0 | -5 | -1 | 1 | 18*
CCc1ccc(/C=N/n2c(C)cc(C)c(C#N)c2=O)cc1 | -3 | 19 | 5 | 4 | 0

Source: PubChem
